Test results reported in the EternaBench riboswitch data.

System: MS2 coat protein
Assay: apparent Kd, MS2 coat protein; higher = weaker binding; RNA-MaP array; FMN 200 µM where present
Procedure, shortened: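 Stalled E. coli RNA polymerase transcribed the designs on Illumina sequencing-chip clusters. SNAP-549-labelled MS2 coat protein was titrated from 0.7 or 1.5 nM, doubling to 3 µM, without and then with constant ligand, in 100 mM Tris-HCl pH 7.5, 80 mM KCl, 4 mM MgCl2, BSA, DTT, yeast tRNA and Tween-20. Per-cluster binding curves were fitted to green signal normalised to red-channel RNA signal and control-cluster median Fmax. The apparent Kd is the median of the filtered fits.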

[1] = designed as: ON switch for flavin mononucleotide, no ligand
[2] = ligand present: flavin mononucleotide, designed as: ON switch for flavin mononucleotide
[3] = designed as: OFF switch for flavin mononucleotide, no ligand
[4] = ligand present: flavin mononucleotide, designed as: OFF switch for flavin mononucleotide

Sequence	apparent Kd [1] [nM]	apparent Kd [2] [nM]	apparent Kd [3] [nM]	apparent Kd [4] [nM]
CAAUUGGCACAGAAGGGUGACAUGAGGAUCACCCAUGUAGCGUGGCACUCAGGAGAAGCCACGCCACAGGAUAUGUGCCGGCAC	73.6	37.1		
CAAUUUAUAACAGGAUAUAUAAUACAAUAGUUAAUAGAAGGGUUUAAUACAUGAGGAUCACCCAUGUCAUGUGUCAUAAUUACC			34.8	30.5
CAAUUUAUAACAGGAUAUGUAUUACAAAAGUUAAUAGAAGGGUUUAAUACAUGAGGAUCACCCAUGUCAUGUGUCAUAAUUACC			36.7	29.6
CACACAUGAGGAUCACCCAUGUCGUGGGCGGAAAACUGUGCACAGGAUAUGGUGAAGGCAACUCACCAGAAGGGUGGUCAGGGA	113	55		
CACCGUUACAGAGGAUAUGACACAUGAGGAUCACCCAUGUAAUAAAUGAGAAUUUCGAAUGUAACUCAGAAGGCUGGAAUCGGC			30.5	52.8
CACGCGAAAAGGAGUACAUGAGGAUCACCCAUGUAGGGUGGGAGAAGGCCGGUCGAGAGGUUUAUGGAGGAUAUUUAGGUGUUG	78.8	52.5		
CACGGUGAUGUAGGAUAUAUGCUGGAAUACAGCAUAGAAGGACAUGAGGAUCACCCAUGUAAAGUGUCUCCAAAUAACACCGUG			31.1	77
CACGUCCACACAGGAUAUGCUGGACUUUGUCCAGCAGAAGGGUGACAUGAGGAUCACCCAUGUAAAAGGACGUGUAUAUUUAAU	819	62.1		
CACUGCAUGUAAGGAUAUCGACUGGAAUACAGUCGAGAAGGUACAUGAGGAUCACCCAUGUAAGCAGUGAAUAAUAAUAAUAAU			12.1	23.4
CAGAAGUCAGGAUAUGCUGCUCGUCACUUGCGUGAUGAGUAGCAGAAGGGACAUGAGGAUCACCCAUGUAAAGG			160	417
CAGCAAAAGUAGAAGGCAGUACUGAUUCAGUACUGAGGAUAUACAUGAGGAUCACCCAUGUAAUAUAGCUGAAUAAUAUAUUAU			6.17	7.56
CAGCAAAAGUAGAAGGCAGUACUGAUUCAGUACUGAGGAUAUACAUGAGGAUCACCCAUGUCUUCCAGCUGAAUAAUAAAAUAA			6.14	45.5
CAGCAAUGUAAGAAGGCUGCUCCGAUAAGGAGCAGAGGAUAUUACAUGAGGAUCACCCAUGUAUGAACCAAUAGCUGAAAUAAA			8.78	94.2
CAGCGAUAGCUGAAUGGUACAUGGGAGGAUAUGGGUUACAUGAGGAUCACCCAUGUUAAAUAAUACUAGAAGGCCCAUGUACCU	16.5	4.55		
CAGCGCUGUCGAGAGGAUAUGCGGUGAUGGACAUGAGGAUCACCCAUGUUAGCGAUAGCAUUACUGUAGAAGGCUCUACAGCUGC	30.6	13		
CAGCUACCCAGUAUGGGUAUUUGUACAGAAGGCCAGGUACAUGAGGAUCACCCAUGUAAAGAUAUGGAGGAUAUGUUAGUGUAU	22.1	6.86		
CAGCUGAAAGUCAGGAUAUCUAGAGCUGCGGCUCUAGAGAAGGGACAUGAGGAUCACCCAUGUCACUCCAGCUG			16.4	18.3
CAGGAUAGAGGAUAUACAUAGAUACAGAUUCGUGUGAUCCUACAUGAGGAUCACCCAUGUAGAAGGCUAUCCUG			213	15.9
CAGGGAACAGGAUAUACAUGAGGAUCACCCAUGUGUUCCAGCUAGGAAACUAGCAAAUGUAGAAGGGUUCCCUG			174	922
CAGGUAGACUGAGGAUAUACAUGACUUAGUCUAUCUAGGUCAUUAACCACAUGAGGAUCACCCAUGUAGAAGGCAGUCUGCCUG			16.3	19.6
CAGGUAGACUGAGGAUAUACAUUAAACAGCUAGUCUAUCUAGCUGGUCACAUGAGGAUCACCCAUGUAGAAGGCAGUCUGCCUG			24.6	65.4
CAGGUCUGAGGAUAUCCAUCUUCCUACAUGAGGAUCACCCAUGUUUCCCUCUGGGUUUUCGGAGAAGGCAGUUUUU			263	226
CAGUACUGAGGAUAUACAUGAGGAUCACCCAUGUCCCAAAAGUAGGAUACUACUAUUAGUAGAAGGCAGUACUG			37.4	323
